Data from ChEMBL document CHEMBL4368918, “Structure-Based Design of Inhibitors Selective for Human Proteasome β2c or β2i Subunits” (J Med Chem, 2019).
Activity calls are given as the source filed them. No cut-off for these calls is given here.

Assays:
[1] = species on record: Homo sapiens; test: Selectivity ratio of IC50 for 20S immunoproteasome beta 2 in human Raji cell lysates to IC50 for 20S constitutive proteasome beta 2 trypsin-like activity in human Raji cells; assay type: cell-based
[2] = biological target: T1, Proteasome subunit beta type-9 (Homo sapiens, UniProt P28065); test: Inhibition of 20S immunoproteasome beta 1 in human Raji cell lysates after 1 hr by competitive ABPP assay; assay type: subcellular, Lysate
T1 sequence (P28065 whole entry): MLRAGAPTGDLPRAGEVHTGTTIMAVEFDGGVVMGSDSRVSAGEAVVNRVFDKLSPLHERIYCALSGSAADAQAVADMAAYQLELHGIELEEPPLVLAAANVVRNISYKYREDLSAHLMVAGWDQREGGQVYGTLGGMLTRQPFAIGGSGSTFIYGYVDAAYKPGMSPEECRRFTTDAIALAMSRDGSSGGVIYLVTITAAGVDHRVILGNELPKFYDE
How it was run: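 Raji cells were sonicated in 3 volumes of Tris pH 7.5 lysis buffer containing DTT, MgCl₂, sucrose, 2 mM ATP and 0.05% digitonin. Lysate (5 μg protein, in buffer with 2 mM ATP and glycerol) was preincubated with inhibitor for 1 h at 37 °C, then with a cocktail of three fluorescent ABPs for 1 h. […] In-gel fluorescence densitometry was normalized to mock. IC50 came from the mean of three experiments.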

[3] = biological target: T2, Proteasome subunit beta type-10 (Homo sapiens, UniProt P40306); test: Inhibition of 20S immunoproteasome beta 2 in human Raji cell lysates after 1 hr by competitive ABPP assay; assay type: subcellular, Lysate
T2 sequence (P40306 whole entry): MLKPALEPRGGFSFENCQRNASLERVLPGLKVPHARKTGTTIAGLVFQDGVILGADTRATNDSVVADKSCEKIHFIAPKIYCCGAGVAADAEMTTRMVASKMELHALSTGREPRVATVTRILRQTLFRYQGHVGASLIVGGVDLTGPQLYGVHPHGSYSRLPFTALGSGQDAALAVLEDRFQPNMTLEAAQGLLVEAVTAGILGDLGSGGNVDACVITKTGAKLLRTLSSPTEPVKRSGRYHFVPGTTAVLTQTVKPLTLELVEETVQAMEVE

[4] = biological target: T3, Proteasome Macropain subunit MB1 (Homo sapiens, UniProt P28074); test: Inhibition of 20S constitutive proteasome beta 5 chymotrypsin-like activity in human RPMI8226 cell lysates after 1 hr by coomassie brilliant blue staining-based fluorescence assay; assay type: subcellular, Lysate
T3 sequence (P28074 whole entry): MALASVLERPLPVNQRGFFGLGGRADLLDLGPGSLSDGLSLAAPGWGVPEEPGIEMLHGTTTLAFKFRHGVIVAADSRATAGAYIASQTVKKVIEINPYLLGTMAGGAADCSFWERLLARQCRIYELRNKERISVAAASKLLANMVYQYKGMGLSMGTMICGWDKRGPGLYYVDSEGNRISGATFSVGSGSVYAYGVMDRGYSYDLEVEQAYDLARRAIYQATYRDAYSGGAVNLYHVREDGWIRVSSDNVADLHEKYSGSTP
How it was run: (§1)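 Cells at (5–8)×10⁵ cells/mL were exposed to inhibitor for 1 h at 37 °C, washed in PBS and lysed on ice for 1 h in digitonin/ATP buffer. Residual activity was read by cocktail-ABP labeling, SDS-PAGE and fluorescence densitometry relative to mock, with Coomassie staining correcting for loading. IC50 came from three independent experiments.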

[5] = species on record: Homo sapiens; test: Selectivity ratio of IC50 for 20S immunoproteasome beta 2 (unknown origin) to IC50 for 20S constitutive proteasome beta 2 trypsin-like activity (unknown origin)
[6] = species on record: Homo sapiens; test: Selectivity ratio of IC50 for 20S immunoproteasome beta 5 in human Raji cell lysates to IC50 for 20S constitutive proteasome beta 2 trypsin-like activity in human Raji cells; assay type: cell-based
[7] = species on record: Homo sapiens; test: Selectivity ratio of IC50 for 20S immunoproteasome beta 1 in human Raji cell lysates to IC50 for 20S constitutive proteasome beta 2 trypsin-like activity in human Raji cells; assay type: cell-based
[8] = biological target: T4, Proteasome subunit beta type-7 (Homo sapiens, UniProt Q99436); test: Inhibition of 20S constitutive proteasome beta 2 trypsin-like activity in human RPMI8226 cell lysates after 1 hr by coomassie brilliant blue staining-based fluorescence assay; assay type: subcellular, Lysate
T4 sequence (Q99436 whole entry): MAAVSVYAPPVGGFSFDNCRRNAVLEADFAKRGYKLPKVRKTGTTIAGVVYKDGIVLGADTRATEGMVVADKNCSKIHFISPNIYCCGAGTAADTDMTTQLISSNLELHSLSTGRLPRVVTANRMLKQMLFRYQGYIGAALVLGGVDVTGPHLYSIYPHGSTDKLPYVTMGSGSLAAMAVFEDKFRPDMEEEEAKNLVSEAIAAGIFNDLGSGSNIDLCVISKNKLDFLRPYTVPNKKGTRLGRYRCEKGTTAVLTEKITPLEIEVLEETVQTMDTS

[9] = biological target: T1, Proteasome subunit beta type-9; test: Inhibition of 20S immunoproteasome beta 1 in human RPMI8226 cell lysates after 1 hr by coomassie brilliant blue staining-based fluorescence assay; assay type: subcellular, Lysate
How it was run: as §1, with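 “Living RPMI-8226 cells were grown in RPMI-1640 with 10% FCS. Cells” for “Cells”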

[10] = biological target: T2, Proteasome subunit beta type-10; test: Inhibition of 20S immunoproteasome beta 2 (unknown origin) by cell based ABPP assay
How it was run: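 Living RPMI-8226 cells, (5–8) ×10^5 cells/mL, exposed to inhibitor 1 h at 37 °C, washed, lysed in digitonin buffer 1 h on ice; residual activity labelled with cocktail ABPs, SDS-PAGE in-gel fluorescence, bands divided by mock, Coomassie staining to correct loading. IC50 from mean of three independent experiments.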

[11] = species on record: Homo sapiens; test: Selectivity ratio of IC50 for 20S constitutive proteasome beta 5 chymotrypsin-like activity in human Raji cell lysates to IC50 for 20S constitutive proteasome beta 2 trypsin-like activity in human Raji cells; assay type: cell-based
[12] = biological target: T3, Proteasome Macropain subunit MB1; test: Inhibition of 20S constitutive proteasome beta 5 chymotrypsin-like activity in human Raji cell lysates after 1 hr by competitive ABPP assay; assay type: subcellular, Lysate
[13] = biological target: T2, Proteasome subunit beta type-10; test: Inhibition of 20S immunoproteasome beta 2 in human RPMI8226 cell lysates after 1 hr by coomassie brilliant blue staining-based fluorescence assay; assay type: subcellular, Lysate
[14] = biological target: T5, Proteasome subunit beta type-8 (Homo sapiens, UniProt P28062); test: Inhibition of 20S immunoproteasome beta 5 in human RPMI8226 cell lysates after 1 hr by coomassie brilliant blue staining-based fluorescence assay; assay type: subcellular, Lysate
T5 sequence (P28062 whole entry): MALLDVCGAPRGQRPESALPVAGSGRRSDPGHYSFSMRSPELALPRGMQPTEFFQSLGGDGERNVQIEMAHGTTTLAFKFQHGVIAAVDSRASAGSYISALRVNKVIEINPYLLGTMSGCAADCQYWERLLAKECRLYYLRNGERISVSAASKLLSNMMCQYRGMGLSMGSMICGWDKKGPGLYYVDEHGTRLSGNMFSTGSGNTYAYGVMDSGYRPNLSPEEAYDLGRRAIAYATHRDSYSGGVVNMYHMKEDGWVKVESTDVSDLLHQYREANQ
How it was run: as §1, with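 “Living RPMI-8226 cells were grown in RPMI-1640 with 10% FCS. Cells” for “Cells”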

[15] = biological target: T5, Proteasome subunit beta type-8; test: Inhibition of 20S immunoproteasome beta 5 in human Raji cell lysates after 1 hr by competitive ABPP assay; assay type: subcellular, Lysate
[16] = species on record: Homo sapiens; test: Selectivity ratio of IC50 for 20S constitutive proteasome beta 1 caspase-like activity in human Raji cell lysates to IC50 for 20S constitutive proteasome beta 2 trypsin-like activity in human Raji cells; assay type: cell-based
[17] = biological target: T6, Proteasome subunit beta type-6 (Homo sapiens, UniProt P28072); test: Inhibition of 20S constitutive proteasome beta 1 caspase-like activity in human Raji cell lysates after 1 hr by competitive ABPP assay; assay type: subcellular, Lysate
T6 sequence (P28072 whole entry): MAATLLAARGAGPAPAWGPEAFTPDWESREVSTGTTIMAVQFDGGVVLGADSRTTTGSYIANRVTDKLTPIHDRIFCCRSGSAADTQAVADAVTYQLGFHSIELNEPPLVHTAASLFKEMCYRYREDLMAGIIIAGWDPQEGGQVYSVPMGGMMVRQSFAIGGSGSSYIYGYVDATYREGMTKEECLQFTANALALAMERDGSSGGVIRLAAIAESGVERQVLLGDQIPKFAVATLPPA
How it was run: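 Raji cells were sonicated in 3 volumes of Tris pH 7.5 lysis buffer containing DTT, MgCl₂, sucrose, 2 mM ATP and 0.05% digitonin. Lysate (5 μg protein, in buffer with 2 mM ATP and glycerol) was preincubated with inhibitor for 1 h at 37 °C, then with a cocktail of three fluorescent ABPs for 1 h. In-gel fluorescence densitometry was normalized to mock. IC50 came from the mean of three experiments.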

[18] = biological target: T7, Proteasome subunit beta type-10 (Homo sapiens) (UniProt P40306); test: Binding affinity to 20S immunoproteasome beta 2 in human Raji cell lysates at 3 uM by ABPP assay; assay type: subcellular; conditions: Lysate
T7 sequence (whole entry): T2 sequence (P40306 whole entry)
How it was run: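 Raji lysate (5 μg total protein, Tris pH 7.5, DTT, MgCl₂, glycerol, 2 mM ATP) was labeled with the BODIPY(FL) probe for 1 h at 37 °C. […] The wet gel was scanned at Cy2 settings.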

Activity [18]	Structure (SMILES)	Ratio IC50 [1]	IC50 [2]	IC50 [3]	IC50 [4]	Ratio IC50 [5]	Ratio IC50 [6]	Ratio IC50 [7]	IC50 [8]	IC50 [9]	IC50 [10]	Ratio IC50 [11]	IC50 [12]	IC50 [13]	IC50 [14]	IC50 [15]	Ratio IC50 [16]	IC50 [17]
–	COC[C@H](NC(=O)[C@H](CC(C)C)NC(=O)c1cnc(C)s1)C(=O)N[C@H](/C=C/S(C)(=O)=O)Cc1ccc(CN)cc1	52	> 100 µM	4 µM	> 10 µM	> 14	740	> 1300	> 10 µM	> 10 µM	> 1 µM	590	45.3 µM	> 10 µM	> 10 µM	57.1 µM	> 1300	> 100 µM
–	COc1ccc(C[C@H](NC(=O)[C@H](C)NC(=O)CN2CCOCC2)C(=O)N[C@@H](C[C@@H]2CCC[C@H]3CCCC[C@H]32)C(=O)[C@@]2(C)CO2)cc1	–	> 100 µM	–	–	–	–	–	–	–	–	–	> 100 µM	–	–	28.4 µM	–	53 µM
–	CC(C)C[C@H](NC(=O)[C@H](Cc1ccccc1)N=[N+]=[N-])C(=O)N[C@H](C(=O)N[C@H](/C=C/S(C)(=O)=O)Cc1ccc(CN)cc1)[C@@H](C)O	–	> 100 µM	0.11 µM	> 10 µM	–	–	–	–	> 10 µM	0.33 µM	–	0.75 µM	> 10 µM	> 10 µM	2.1 µM	–	> 100 µM
–	COc1ccc(C[C@H](NC(=O)[C@H](C)NC(=O)CN2CCOCC2)C(=O)N[C@@H](C[C@@H]2CCCc3ccccc32)C(=O)[C@@]2(C)CO2)cc1	–	> 100 µM	–	–	–	–	–	–	–	–	–	> 100 µM	–	–	> 100 µM	–	> 100 µM
Active	CC1=CC(C)=N/C1=C(/CCCCc1cn(CCOc2ccc(C[C@H](NC(=O)[C@H](C)NC(=O)CN3CCOCC3)C(=O)N[C@@H](CC3CCCC4CCCCC43)C(=O)[C@@]3(C)CO3)cc2)nn1)c1c(C)cc(C)n1B(F)F (stereo partly specified)	–	–	–	–	–	–	–	–	–	–	–	–	–	–	–	–	–
